Calls of active or inactive are those of the source. The rule behind the calls is not given here.
Columns and labels:
[1] = Toxicity in po dose Kunming mouse after 14 days; assay type: organism-based; conditions: in vivo, time 14 day
Summary of the method: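 Acute toxicity followed OECD guidelines in ten mice (five male, five female). A single oral dose of 1000 mg/kg was given, with a vehicle control group. Behaviour was observed over 14 days. Mice were then sacrificed for gross and H&E histological examination of heart, liver, kidney and stomach.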

C6 [2] = assay: Antiinflammatory activity against LPS-induced rat C6 cells assessed as decrease in GFAP protein expression at 20 uM after 24 hrs by DAPI staining based confocal laser microscopic method; assay type: functional, cell-based
Summary of the method: (§1)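 Cells on glass slides with compound at 20 μM final for 24 h: C6 with LPS 10 μg/mL stained for GFAP, BV2 with LPS 1 μg/mL stained for Iba-1. Fixed in 4% paraformaldehyde, blocked in 1% BSA/0.3% Triton X-100, primary antibody 1:100 overnight at 4 °C, secondary 1:200, DAPI mount, confocal imaging. Intensity given as % of LPS group, n = 3.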

BV-2 [3] = assay: Cytotoxicity against mouse BV-2 cells assessed as reduction in cell viability after 24 hrs by MTT assay; assay type: cell-based; conditions: BV-2, 24 h
Summary of the method: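 C6 or BV2 cells seeded at 1–5×10^5 per well; after 12 h exposed to 0, 6.25, 12.5, 25, 50 or 100 μM (final, DMSO <0.4%) for 24 h. MTT added for 4 h, dissolved in DMSO, read at 570 nm. IC50 as mean of three independent experiments run in triplicate.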

[4] = Toxicity in LPS-induced hippocampal neuroinflammatory Kunming mouse model assessed as death at 50 mg/kg, ip administered bid for 6 days […]; assay type: organism-based; conditions: in vivo, 144 h, time 6 day
Summary of the method: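 Male Kunming mice (8 weeks, 20–25 g, n = 10/group) were anaesthetised with i.p. chloral hydrate, then given LPS (3 μL of 10 mg/mL) into the lateral ventricle at 0.5 μL/min; sham mice received 3 μL saline. Compound was then given i.p. at 50 mg/kg in saline with 1% methyl cellulose for six consecutive days. Behaviour and deaths were recorded, and hippocampal slices were Nissl-stained.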

Mus musculus [5] = assay: Antiinflammatory activity against LPS-induced hippocampal neuroinflammatory Kunming mouse model assessed as reduction in iba-1 level in hippocampus at 50 mg/kg, ip administered bid for 6 days by Western blot analysis; assay type: functional, organism-based; conditions: time 6.0 day
BV-2 [6] = assay: Antiinflammatory activity against LPS-induced mouse BV-2 cells assessed as decrease in INOS protein expression at 40 uM after 24 hrs by Western blot analysis relative to control; assay type: functional; design: scale not given: the % may be the effect or the level left
Summary of the method: (§2)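 BV2 cells in DMEM with 10% FBS; LPS 1 μg/mL plus compound at 10, 20 or 40 μM final for 24 h. Lysates in RIPA with 1 mM PMSF; 30 μg protein on 8% SDS-PAGE and blotted for iNOS and COX-2, GAPDH as reference; ECL detection and densitometry; at least three independent experiments.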

BV-2 [7] = assay: Antiinflammatory activity against LPS-induced mouse BV-2 cells assessed as decrease in iba-1 protein expression at 20 uM after 24 hrs by DAPI staining based confocal laser microscopic method; assay type: functional, cell-based; summary of the method: as §1
BV-2 [8] = assay: Inhibition of LPS-induced TNFalpha production in mouse BV-2 cells after 24 hrs by ELISA; assay type: functional, cell-based; conditions: dose 10-40 µM
Summary of the method: (§3)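 BV2 cells at 5×10^5 cells/mL stimulated with LPS 1 μg/mL; compound at 10, 20 or 40 μM final for 24 h, DMSO in blanks. Supernatant TNF-α and IL-10 measured by sandwich ELISA and PGE2 by competitive ELISA, OD at 450 nm; at least three independent experiments.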

C6 [9] = assay: Antiinflammatory activity against LPS-induced rat C6 cells assessed as decrease in INOS protein expression at 40 uM after 24 hrs by Western blot analysis relative to control; assay type: functional; design: scale not given: the % may be the effect or the level left
Summary of the method: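 C6 cells; LPS 10 μg/mL plus compound at 10, 20 or 40 μM for 24 h. Lysates with RIPA/PMSF, 30 μg protein on 8% SDS-PAGE, iNOS immunoblot and densitometry; at least three independent experiments.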

C6 [10] = assay: Inhibition of LPS-induced TNFalpha production in rat C6 cells after 24 hrs by ELISA; assay type: functional, cell-based; conditions: dose 10-40 µM
Summary of the method: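 C6 cells at 5×10^5 cells/mL stimulated with LPS 10 μg/mL; compound at 10, 20 or 40 μM final for 24 h. Supernatant TNF-α measured by sandwich ELISA at 450 nm; at least three independent experiments.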

Mus musculus [11] = assay: Antiinflammatory activity against LPS-induced hippocampal neuroinflammatory Kunming mouse model assessed as reduction in iba-1 level in hippocampus at 50 mg/kg, ip administered bid for 6 days by DAPI staining based microscopic method; assay type: functional, organism-based; conditions: time 6.0 day
BV-2 [12] = assay: Antiinflammatory activity against LPS-induced mouse BV-2 cells assessed as decrease in COX2 protein expression after 24 hrs by Western blot analysis; assay type: functional, cell-based; conditions: BV-2, 24 h; summary of the method: as §2
Mus musculus [13] = assay: Antiinflammatory activity against LPS-induced hippocampal neuroinflammatory Kunming mouse model assessed as reduction in GFAP level in hippocampus at 50 mg/kg, ip administered bid for 6 days by Western blot analysis; assay type: functional, organism-based; conditions: time 6.0 day
BV-2 [14] = assay: Antiinflammatory activity against LPS-induced mouse BV-2 cells assessed as decrease in ROS production at 10 to 40 uM after 6 hrs by DCFH-DA fluorescence probe based flow cytometric analysis; assay type: functional, cell-based; conditions: dose 10-40 µM
Summary of the method: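 BV2 cells with LPS 1 μg/mL and compound at 10, 20 or 40 μM for 6 h, then DCFH-DA 20 μM final for 30 min at 37 °C. Washed in cold PBS and read by flow cytometry, excitation 485 nm and emission 530 nm.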

Homo sapiens = species: Homo sapiens; assay: Selectivity index, ratio of IC50 for inhibition of human COX1 to IC50 for inhibition of human COX2
BV-2 [15] = assay: Antiinflammatory activity against LPS-induced mouse BV-2 cells assessed as increase in IL-10 production at 40 uM after 24 hrs by ELISA; assay type: functional, cell-based; summary of the method: as §3

Structure (SMILES): Cc1ccc(C(=O)NCCc2c[nH]c3ccccc23)c(O)c1
- LD50 at 336 h [1]: > 1000 mg/kg
- Activity (C6 [2]): Active
- IC50 (BV-2 [3]): > 100 µM
- Activity [4]: Non-Toxic
- Activity (Mus musculus [5]): Active
- Activity (BV-2 [6]): 100%
- Activity (BV-2 [7]): Active
- inhibition (BV-2 [8]): Dose-dependent effect
- Activity (C6 [9]): 29%
- inhibition (C6 [10]): Dose-dependent effect
- Activity (Mus musculus [11]): Active
- IC50 (BV-2 [12]): > 40 µM
- Activity (Mus musculus [13]): Active
- Activity (BV-2 [14]): Active
- Ratio IC50 (Homo sapiens): 3.95
- Activity (BV-2 [15]): Active

Structure (SMILES): O=C(NCCc1c[nH]c2ccc(O)cc12)c1ccccc1Nc1ccccc1
- LD50 at 336 h [1]: > 1000 mg/kg
- Activity (C6 [2]): Active
- IC50 (BV-2 [3]): > 100 µM
- Activity [4]: Non-Toxic
- Activity (BV-2 [6]): inactive
- Activity (BV-2 [7]): Active
- Activity (C6 [9]): 95%
- inhibition (C6 [10]): Dose-dependent effect
- Activity (Mus musculus [13]): Active
- Activity (BV-2 [14]): Active
- Ratio IC50 (Homo sapiens): 0.76
- Activity (BV-2 [15]): Active

From ChEMBL document CHEMBL4680229, “Design, synthesis and bioactivity study of N-salicyloyl tryptamine derivatives as multifunctional agents for the treatment of neuroinflammation” (Eur J Med Chem, 2020)
